IMP-1 inhibitor – inhibitors of Pseudomonas aeruginosa IMP-1 metallo-beta-lactamase; purified IMP-1, nitrocefin hydrolysis, epi-absorbance fluorescence; inhibition, % at 5.6 µM; hit rate 0.45% among 290,000;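 active = inhibition above the mean plus 3 SD of all compounds in the same screening run, cut at about 4.5% in these data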
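System: purified IMP-1; amount: IMP-1 0.2 nM before substrate addition; compound: single dose, 5.6 µM; times: 25 °C, 15 min preincubation, 25 min reaction; signal: Epi-absorbance via hydrolysed-nitrocefin quenching of white-plate fluorescence, 480/530 nm, EDTA stop; benchmarks: DMSO with and without IMP-1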
HGIII-sPLA2 inh – Inhibits HGIII-sPLA2 liposome hydrolysis, primary screen; Q9NZ20; QFRET BODIPY PC-A2 liposome hydrolysis, fluorescence; inhibition, % at 12.2 µM; hit rate 0.56% among 370,000; AID 743126;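 active = inhibition above mean plus 3 SD of compounds lying within the high and low control bounds, cut at about 19% in these data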
PfM18AAP inh-1 – PfM18AAP enzyme inhibition | recombinant PfM18AAP, H-Glu-NHMec fluorogenic cleavage | inhibition, % at 7.35 µM | hit rate 1.2% among 290,000 | AID 1822;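 active = inhibition above the campaign mean inhibition over all tested compounds plus 3 SD, cut at about 28% in these data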
VIM-2 inhibitor – inhibitors of Pseudomonas aeruginosa VIM-2 metallo-beta-lactamase; hit rate 0.89% among 290,000; inhibition, % at 5.6 µM; purified VIM-2, nitrocefin hydrolysis, epi-absorbance fluorescence;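 active = inhibition above the mean of all tested compounds plus 3 SD, cutoff set per screening run, cut at about 7.5% in these data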;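 also: red hydrolysis product quenches plate fluorescence so inhibitors raise well fluorescence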
PfM18AAP inh-2 – PfM18AAP inhibition, confirmation. shares compounds with PfM18AAP inh-1. recombinant PfM18AAP, H-Glu-NHMec fluorogenic cleavage. inhibition, % at 7.35 µM. hit rate 28% among 2,400. AID 2170;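 active = mean inhibition over replicate wells above the hit cutoff set for the earlier primary screen, cut at about 29% in these data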
CTSL1 confirm – Cathepsin L (human) inhibition, confirmation | shares compounds with PfM18AAP inh-1 | purified cathepsin L1, Z-Leu-Arg-MCA fluorescence | inhibition, % at 5.96 µM | 2,400 tested, under 10 active | AID 2178;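 active = average inhibition across replicates above the hit cutoff set in the earlier primary screen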
Target sequence (P07711 whole entry, looked up): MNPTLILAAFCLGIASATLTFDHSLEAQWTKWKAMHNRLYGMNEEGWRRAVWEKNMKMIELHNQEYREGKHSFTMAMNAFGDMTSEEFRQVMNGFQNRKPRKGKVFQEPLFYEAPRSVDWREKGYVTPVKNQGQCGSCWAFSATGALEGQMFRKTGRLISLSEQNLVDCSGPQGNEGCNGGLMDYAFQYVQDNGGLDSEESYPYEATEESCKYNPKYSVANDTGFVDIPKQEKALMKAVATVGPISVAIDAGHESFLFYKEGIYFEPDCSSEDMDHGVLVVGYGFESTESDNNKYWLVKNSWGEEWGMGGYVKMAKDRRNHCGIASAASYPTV
Hits are given with their value; – = inactive; · = not tested or not shown. Compounds with a hit are over-represented: about 2.4% of the library has one in this group of screens.

SMILES	IMP-1 inhibitor	HGIII-sPLA2 inh	PfM18AAP inh-1	VIM-2 inhibitor	PfM18AAP inh-2	CTSL1 confirm
Nc1nncn1C(=O)CCc1ccccc1	–	–	72	–	49	–
COc1cccc(/C=C/C(=O)OCC(=O)c2ccc(Br)cc2)c1	·	–	·	·	·	·
COc1cc(/C=N/N2CCN(Cc3ccccc3)CC2)cc(OC)c1OC(C)=O	–	–	36	–	–	–
CCNC(=S)NNC(=O)c1nn(C)c(C)c1Cl	–	–	–	–	·	·
CC(C)C[C@H]1COc2cccc(F)c2S(=O)(=O)N1Cc1cn(Cc2ccc(Cl)cc2)nn1	·	–	·	·	·	·
CCNc1nc(NCC)nc(N/N=C/c2ccc(O)c(O)c2)n1	–	–	47	–	33	–
O=C(O)c1ccc(/C=N/Nc2ncc(C(F)(F)F)cc2Cl)cc1	–	–	48	–	–	–
Cc1c(Cl)cccc1N1C(=O)CC(N(O)c2ccccc2)C1=O (centres undefined)	–	–	33.4	–	–	–
N=c1c(C(=O)NC2CCCCC2)cc2c(=O)n3ccccc3nc2n1CCc1ccccc1	–	–	–	–	·	·
CC(=O)Nc1sc(N/N=C\c2ccc(O)cc2)nc1-c1cccs1	–	–	–	–	·	·
Cc1ccc(S(=O)(=O)N2CCN(C(=O)C(O)c3ccccc3)CC2)cc1 (centres undefined)	·	–	·	·	·	·
COc1cc(/C=N/NC(=O)Cc2csc(N3CCOCC3)n2)cc(OC)c1O	–	–	31.7	–	–	–
CC(CCN1CCC(C(O)(c2ccccc2)c2ccccc2)CC1)Oc1ccc(OC(F)(F)F)cc1 (centres undefined)	·	–	·	·	·	·
O=C(Nc1ccccc1)Nn1cnnc1	–	–	56	–	40	–
O=C(NCCN1CCN(c2cccc(Cl)c2)CC1)c1cccn2c(=O)c3ccccc3nc12	·	–	·	·	·	·
COC(=O)[C@H](C(C)C)N1Cc2nnn(Cc3ccccc3)c2-c2cc(F)ccc2S1(=O)=O	·	–	·	·	·	·
Cc1c(C2Nc3ccccc3NC3=C2C(=O)CC(C)(C)C3)cnn1C (centres undefined)	–	–	–	–	·	·
Cc1cc(C)cc(N(CC(=O)NC2CCC(C)CC2)S(=O)(=O)c2ccccc2)c1 (centres undefined)	·	–	·	·	·	·
COc1ccc(CN2CCNC(=O)C2CC(=O)NCc2cc(C)n(C)n2)c(F)c1 (centres undefined)	–	–	–	–	·	·
O=C(Nc1cccc(N2C(=O)C3CCCCC3C2=O)c1)c1ccccc1 (centres undefined)	–	–	–	–	·	·
CC(Oc1cc2oc(=O)c3c(c2cc1Cl)CCC3)C(=O)NCCCN1CCOCC1 (centres undefined)	–	–	–	–	·	·
CC[n+]1c(C)sc2c3ccsc3ccc21	–	–	55	–	–	–
Cc1onc(-c2ccccc2)c1C(=O)N1CCC(C)(C(=O)O)C1 (centres undefined)	·	–	·	·	·	·
COc1ccc2c(/C=C/c3cc[n+](C)cc3)c[nH]c2c1	–	–	–	–	·	·
O=C(N/N=C/c1ccc(Cl)cc1Cl)c1cccc(N2CCCC2=O)c1	–	–	–	–	·	·
SMILES	IMP-1 inhibitor	HGIII-sPLA2 inh	PfM18AAP inh-1	VIM-2 inhibitor	PfM18AAP inh-2	CTSL1 confirm
O=C(COc1ccccc1)Nc1cc(C(F)(F)F)ccc1N1CCCC1	–	–	–	–	·	·
COc1cc(/C=N/n2cc(-c3ccccc3)[nH]c2=S)cc(OC)c1O	–	–	62	–	48	–
COc1ccccc1N1CCN(C(=S)Nc2ccc(S(=O)(=O)N3CCOCC3)cc2)CC1	–	–	32	–	–	–
O=C1NC(=O)C(c2ccccc2[N+](=O)[O-])=C1Nc1ccc(O)c(Cl)c1	–	–	40.3	–	–	–
Cc1cc(=O)oc2cc(OC(C)C(=O)NCCCn3ccnc3)ccc12 (centres undefined)	–	–	–	–	·	·
CCNC(=S)NNC(=O)c1ccoc1C	–	–	33.1	–	–	–
O=C(CN1CCN(c2ccc(O)cc2)CC1)N1CCc2ccccc21	–	–	42	–	–	–
O=C(Nc1cccnc1)c1ccc(C(=O)Nc2cccnc2)cc1	–	–	–	–	·	·
O=C(Nc1ccc(Br)cc1Cl)Nn1cnnc1	–	–	75	–	78	–
CCN(CC)C(=O)CC[C@H]1CC[C@]2(CCCN(Cc3ccccc3)C2)O1	·	–	·	·	·	·
CCN1C(=O)/C(=C2/C=Cc3cc(C)ccc3N2CC)N(C)C1=S	–	–	–	–	·	·
O=C(c1cc(C2CC2)on1)N(C1CCCCC1)C1CCOCC1	·	–	·	·	·	·
O=C(Nc1ccc(C(F)(F)F)cc1)OC1CC2CC1[C@H]1CCCCN1C2 (some centres undefined)	·	–	·	·	·	·
COCCCNC(=S)NNC(=O)c1ccoc1C	–	–	32.9	–	–	–
CCC(C)n1ncn(-c2ccc(N3CCN(c4ccc(OCC5COC(Cn6cncn6)(c6ccc(Cl)cc6Cl)O5)cc4)CC3)cc2)c1=O (centres undefined)	–	–	–	–	·	·
CC(C)n1c(=S)[nH]c2c1c(=O)[nH]c(=O)n2C	–	–	36	–	29	–
O=C1CCCCCCC1Sc1ccccc1[N+](=O)[O-] (centres undefined)	–	–	38	–	–	–
O=C(Nc1cccc(Cl)c1Cl)Nn1cnnc1	–	–	84	–	77	–
O=C(O)c1ccc(N/N=C/c2c(F)cccc2Cl)cc1	–	–	39	–	–	–
Cc1ccc(NC(=O)C2C(C(=O)O)C3C=CC2C32CC2)cc1 (centres undefined)	–	–	–	–	·	·
NC(c1ccccc1)c1csc(Nc2cc(Oc3ccccc3)ncn2)n1 (centres undefined)	·	–	·	·	·	·
O=C(C[n+]1cccc(/C=N/O)c1)N(Cc1ccccc1)Cc1ccccc1	–	–	–	–	·	·
CCCCNS(=O)(=O)/C=C/c1ccc(OC)cc1CNC(=O)OC(C)(C)C	·	–	·	·	·	·
COc1ccc(CC(=O)NCc2n[nH]c(=S)n2-c2cccc(C)c2)cc1	–	–	40.0	–	–	–
CO[C@H]1CN(C)C(=O)c2ccc(NC(=O)c3ccc4c(c3)OCO4)cc2OC[C@H](C)N(CC2CC2)C[C@@H]1C	·	–	·	·	·	·
SMILES	IMP-1 inhibitor	HGIII-sPLA2 inh	PfM18AAP inh-1	VIM-2 inhibitor	PfM18AAP inh-2	CTSL1 confirm
Cc1cccc(NC(=S)Nn2cnnc2)c1C	–	–	72	–	69	–
Nc1nncn1C(=O)CCCOc1ccccc1	–	–	35	–	50	–
S=C(Nc1cccc(Cl)c1Cl)N1CCCC1	–	–	–	–	·	·
O=C(c1ccccc1Br)N1CCN(Cc2ccc3c(c2)OCO3)CC1	–	–	–	–	·	·
Cc1cccc(NC(=O)[C@@H]2CC(=O)O[C@@H]2c2ccccc2)c1C	·	–	·	·	·	·
CCNC(=S)NC(=NCc1cccnc1)Nc1nc(C)cc(C)n1	–	–	32	–	–	–
COc1ccc(-c2n[nH]c(=S)n2-c2ccccc2C)cc1OC	–	–	–	–	·	·
S=c1[nH]c(-c2ccccc2)cn1/N=C/c1ccccc1Br	–	–	33	–	–	–
O=C(N/N=C/c1coc2ccccc2c1=O)c1ccccc1Br	–	–	36	–	–	–
Cc1cc(NN)nc(NS(=O)(=O)c2ccccc2Cl)n1	–	–	39	–	–	–
CN(C)c1ncc(CN2CCC(C(=O)Nc3ccc(-n4cccn4)cc3)CC2)s1	–	–	–	–	·	·
